According to ChEMBL document CHEMBL4431315, “Jatrophane Diterpenoids as Modulators of P-Glycoprotein-Dependent Multidrug Resistance (MDR): Advances of Structure-Activity Relationships and Discovery of Promising MDR Reversal Agents” (J Med Chem, 2016):

Assays:
[1] = target: T1, ATP-dependent translocase ABCB1 (Homo sapiens, UniProt P08183); experiment: Inhibition of P-gp mediated efflux in adriamycin-resistant human HepG2 cells assessed as intracellular rhodamine-123 accumulation at 10 uM incubated in dark condition for 90 mins by flow cytometry relative to control; format: cell-based
How it was run: (§1)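 HepG2/ADR cells seeded at 5 × 10^5/well and given compound plus 10 μM Rho123 in the dark at 37 °C for 90 min. Cells washed twice in ice-cold PBS, resuspended in PBS, read by flow cytometry in FL1 (Em 525 nm). Fold of control = (treated fluorescence − background)/(Rho123-only fluorescence − background).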

[2] = target: T1, ATP-dependent translocase ABCB1; experiment: Inhibition of P-gp mediated efflux in adriamycin-resistant human HepG2 cells assessed as intracellular rhodamine-123 accumulation at 0.125 to 10 uM incubated in dark condition for 90 mins by flow cytometry; format: cell-based; how it was run: as §1
[3] = tested on: HepG2; experiment: Cytotoxicity against adriamycin-resistant human HepG2 cells assessed as inhibition of cell proliferation after 48 hrs by MTT assay; format: functional, cell-based; conditions: HepG2, 48 h
How it was run: (§2)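 Seeded at 5 × 10^3 cells/well with graded compound levels, DMSO as negative control, 48 h. MTT added for 4 h, formazan dissolved in DMSO, OD read at 570 nm (reference 630 nm). IC50 by nonlinear regression; triplicate samples.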

[4] = tested on: NCI/ADR-RES; experiment: Intrinsic cytotoxicity against human MCF7/ADR cells assessed as inhibition of cell proliferation after 48 hrs by MTT assay; format: cell-based; how it was run: as §2
[5] = target: T1, ATP-dependent translocase ABCB1; experiment: Inhibition of P-gp mediated efflux in adriamycin-resistant human HepG2 cells assessed as intracellular rhodamine-123 accumulation at 1 uM incubated in dark condition for 90 mins by flow cytometry; format: cell-based; how it was run: as §1
[6] = target: T1, ATP-dependent translocase ABCB1; experiment: Inhibition of P-gp mediated efflux in adriamycin-resistant human HepG2 cells assessed as intracellular rhodamine-123 accumulation at 2 uM incubated in dark condition for 90 mins by flow cytometry relative to control; format: cell-based; how it was run: as §1
[7] = target: T1, ATP-dependent translocase ABCB1; experiment: Inhibition of P-gp mediated efflux in adriamycin-resistant human HepG2 cells assessed as intracellular rhodamine-123 accumulation at 0.125 uM incubated in dark condition for 90 mins by flow cytometry relative to control; format: cell-based; how it was run: as §1

T1 sequence (P08183 whole entry): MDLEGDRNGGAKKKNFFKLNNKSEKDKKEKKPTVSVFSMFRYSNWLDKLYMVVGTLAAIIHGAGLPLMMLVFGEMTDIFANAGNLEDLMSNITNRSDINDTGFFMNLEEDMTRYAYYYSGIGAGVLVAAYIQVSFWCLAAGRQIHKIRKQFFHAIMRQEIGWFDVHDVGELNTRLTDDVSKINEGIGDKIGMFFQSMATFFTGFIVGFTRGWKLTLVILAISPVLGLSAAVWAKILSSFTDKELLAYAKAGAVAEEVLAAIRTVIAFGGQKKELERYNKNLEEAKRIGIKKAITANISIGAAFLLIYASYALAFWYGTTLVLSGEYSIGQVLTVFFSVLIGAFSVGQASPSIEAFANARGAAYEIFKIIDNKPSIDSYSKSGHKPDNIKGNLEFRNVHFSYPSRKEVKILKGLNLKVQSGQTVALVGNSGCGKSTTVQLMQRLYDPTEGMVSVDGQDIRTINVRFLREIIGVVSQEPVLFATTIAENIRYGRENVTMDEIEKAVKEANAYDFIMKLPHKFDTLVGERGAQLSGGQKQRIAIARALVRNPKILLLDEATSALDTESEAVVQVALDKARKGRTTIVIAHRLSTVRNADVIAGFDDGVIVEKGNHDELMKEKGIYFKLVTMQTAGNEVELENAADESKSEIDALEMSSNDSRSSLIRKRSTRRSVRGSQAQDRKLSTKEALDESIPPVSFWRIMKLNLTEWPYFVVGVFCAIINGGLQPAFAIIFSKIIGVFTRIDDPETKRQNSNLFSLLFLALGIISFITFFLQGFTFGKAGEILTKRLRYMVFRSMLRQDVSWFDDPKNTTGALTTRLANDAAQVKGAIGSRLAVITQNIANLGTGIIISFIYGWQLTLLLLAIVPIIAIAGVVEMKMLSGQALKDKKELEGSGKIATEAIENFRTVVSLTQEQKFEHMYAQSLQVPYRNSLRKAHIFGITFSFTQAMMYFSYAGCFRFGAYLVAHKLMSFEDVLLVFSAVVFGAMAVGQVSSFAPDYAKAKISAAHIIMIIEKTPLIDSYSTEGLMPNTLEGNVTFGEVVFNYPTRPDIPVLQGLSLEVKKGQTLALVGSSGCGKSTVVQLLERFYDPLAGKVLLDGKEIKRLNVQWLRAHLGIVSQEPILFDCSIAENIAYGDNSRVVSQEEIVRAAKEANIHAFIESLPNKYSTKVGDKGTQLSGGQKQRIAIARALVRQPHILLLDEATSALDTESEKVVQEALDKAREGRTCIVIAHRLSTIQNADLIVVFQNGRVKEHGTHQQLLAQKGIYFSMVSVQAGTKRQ

SMILES | INH [1] | INH [2] | IC50 [3] | IC50 [4] | further results
CC(=O)O[C@@H]1[C@@H](OC(C)=O)C(C)(C)C/C=C(\C)[C@@H](OC(C)=O)[C@]2(OC(C)=O)[C@@H](/C=C(\C)[C@@H]1OC(C)=O)[C@@H](OC(=O)c1ccccc1)[C@@H](C)[C@@H]2OC(C)=O | Active | – | – | – | –
C/C1=C\[C@H]2[C@@H](OC(=O)c3ccccc3)[C@@H](C)[C@H](O)[C@]2(O)[C@H](O)[C@](C)(O)/C=C/C(C)(C)[C@H](O)C[C@H]1O | – | Not Active | – | – | –
CC(=O)O[C@@H]1[C@@H](OC(C)=O)C(=O)/C(C)=C/[C@H]2[C@@H](OC(=O)c3ccccc3)[C@@H](C)[C@H](OC(C)=O)[C@]2(OC(C)=O)[C@H](OC(C)=O)/C(C)=C/CC1(C)C | Active | – | – | – | –
C/C1=C\[C@H]2[C@@H](O)[C@@H](C)[C@H](O)[C@]2(O)[C@H](O)[C@](C)(O)/C=C/C(C)(C)[C@H](O)C[C@H]1O | – | Not Active | – | – | –
CC(=O)O[C@@H]1C[C@@H](OC(=O)c2ccccc2)/C(C)=C/[C@H]2[C@@H](OC(=O)c3ccccc3)[C@@H](C)[C@H](OC(=O)c3ccccc3)[C@]2(OC(C)=O)[C@H](O)[C@](C)(O)/C=C/C1(C)C | Active | – | > 150 µM | 64.2 µM | INH [5]: Active
CC(=O)O/C1=C(\C)[C@@H](O)[C@H]2[C@@H](OC(=O)c3ccccc3)[C@@H](C)[C@H](OC(=O)c3ccccc3)[C@]2(OC(C)=O)[C@H](OC(C)=O)/C(C)=C/CC(C)(C)[C@H](OC(C)=O)[C@H]1OC(C)=O | Active | – | > 150 µM | > 150 µM | FC [6]: 2.78; INH [5]: Active; FC [7]: 1.37
C/C1=C\[C@H]2[C@@H](OC(=O)c3ccccc3)[C@@H](C)[C@H](O)[C@]2(O)[C@H](O)[C@](C)(O)/C=C/C(C)(C)[C@H](O)C[C@H]1OC(=O)c1ccccc1 | – | Not Active | – | – | –
CC(=O)O/C1=C(\C)[C@@H](O)[C@H]2[C@@H](OC(=O)c3ccccc3)[C@@H](C)[C@H](OC(C)=O)[C@]2(OC(C)=O)[C@H](OC(C)=O)/C(C)=C/CC(C)(C)[C@H](OC(C)=O)[C@H]1OC(C)=O | Active | – | – | – | –
CC(=O)O[C@@H]1C[C@@H](OC(=O)c2ccccc2)/C(C)=C/[C@H]2[C@@H](OC(=O)c3ccccc3)[C@@H](C)[C@H](OC(C)=O)[C@]2(OC(C)=O)[C@H](O)[C@](C)(O)/C=C/C1(C)C | Active | – | 93.3 µM | > 150 µM | –
CC(=O)O[C@@H]1C[C@@H](OC(=O)c2ccccc2)/C(C)=C/[C@H]2[C@@H](OC(=O)c3ccccc3)[C@@H](C)[C@H](OC(=O)c3ccco3)[C@]2(OC(C)=O)[C@H](O)[C@](C)(O)/C=C/C1(C)C | Active | – | > 150 µM | > 150 µM | –
CC(=O)O/C1=C(\C)[C@H]2O[C@](C)([C@@H](OC(C)=O)[C@]3(OC(C)=O)[C@@H]2[C@@H](OC(=O)c2ccccc2)[C@@H](C)[C@@H]3OC(C)=O)[C@H]2O[C@@H]2C(C)(C)[C@H](OC(C)=O)[C@H]1OC(C)=O | – | – | 130 µM | 55.6 µM | INH [5]: Active; FC [1]: 3.65
CC(=O)O[C@@H]1C[C@@H](O)/C(C)=C/[C@H]2[C@@H](OC(=O)c3ccccc3)[C@@H](C)[C@H](O)[C@]2(OC(C)=O)[C@H](OC(=O)c2ccccc2)[C@](C)(O)/C=C/C1(C)C | Active | – | – | – | –
CC(=O)O[C@@H]1C[C@@H](OC(=O)c2ccccc2)/C(C)=C/[C@H]2[C@@H](OC(=O)c3ccccc3)[C@@H](C)[C@H](O)[C@]2(OC(C)=O)[C@H](O)[C@](C)(O)/C=C/C1(C)C | Active | – | > 150 µM | > 150 µM | FC [6]: 2.8; INH [5]: Active; FC [7]: 1.32
CC(=O)O[C@@H]1C[C@@H](OC(C)=O)C(C)(C)/C=C/[C@@](C)(O)[C@@H](O)[C@@]2(OC(C)=O)[C@@H](O)[C@H](C)[C@H](OC(=O)c3ccccc3)[C@@H]2/C=C/1C | Active | – | – | – | –
CC(=O)O[C@@H]1C[C@@H](OC(=O)c2ccccc2)/C(C)=C/[C@H]2[C@@H](OC(=O)c3ccccc3)[C@@H](C)[C@H](O)[C@]2(OC(C)=O)[C@H](OC(C)=O)[C@](C)(O)/C=C/C1(C)C | Active | – | – | – | –
CC(=O)O[C@@H]1C[C@@H](OC(=O)c2ccccc2)/C(C)=C/[C@H]2[C@@H](OC(=O)c3ccccc3)[C@@H](C)[C@H](OC(=O)c3cccs3)[C@]2(OC(C)=O)[C@H](O)[C@](C)(O)/C=C/C1(C)C | Active | – | > 150 µM | > 150 µM | –
CC(=O)O/C1=C(\C)C(=O)[C@H]2[C@@H](OC(=O)c3ccccc3)[C@@H](C)[C@H](OC(C)=O)[C@]2(OC(C)=O)[C@H](OC(C)=O)/C(C)=C/CC(C)(C)[C@H](OC(C)=O)[C@H]1OC(C)=O | Active | – | – | – | INH [5]: Active
CC(=O)O[C@@H]1[C@@H](OC(C)=O)C(=O)/C(C)=C/[C@H]2[C@@H](OC(=O)c3ccccc3)[C@@H](C)[C@H](OC(C)=O)[C@]2(OC(C)=O)[C@H](OC(C)=O)[C@]2(C)O[C@H]2CC1(C)C | Active | – | – | – | –
CC(=O)O[C@@H]1[C@@H](OC(C)=O)C(=O)/C(C)=C/C2=C[C@@H](C)[C@H](OC(C)=O)[C@]2(OC(C)=O)[C@H](OC(C)=O)/C(C)=C/CC1(C)C | – | Not Active | – | – | –
CC(=O)O/C1=C(\C)[C@H]2O[C@@](C)([C@@H](OC(C)=O)CC(C)(C)[C@H](OC(C)=O)[C@H]1OC(C)=O)[C@@H](OC(C)=O)[C@]1(OC(C)=O)[C@@H]2[C@@H](OC(=O)c2ccccc2)[C@@H](C)[C@@H]1OC(C)=O | – | – | > 150 µM | > 150 µM | FC [6]: 3.07; INH [5]: Active; FC [7]: 1.81
CC(=O)O[C@@H]1C[C@@H](OC(=O)c2ccccc2)/C(C)=C/[C@H]2[C@@H](OC(=O)c3ccccc3)[C@@H](C)[C@H](O)[C@]2(O)[C@H](O)[C@](C)(O)/C=C/C1(C)C | Active | – | – | – | –
CC(=O)O[C@@H]1C[C@@H](OC(=O)c2ccccc2)/C(C)=C/[C@H]2[C@@H](OC(=O)c3ccccc3)[C@@H](C)[C@H](OC(=O)c3ccc(Br)cc3)[C@]2(OC(C)=O)[C@H](O)[C@](C)(O)/C=C/C1(C)C | Active | – | 81.3 µM | > 150 µM | –
CC(=O)O/C1=C(\C)[C@@H](O)[C@H]2[C@@H](OC(=O)c3ccccc3)[C@@H](C)[C@H](O)[C@]2(O)[C@H](O)/C(C)=C/CC(C)(C)[C@H](OC(C)=O)[C@H]1OC(C)=O | – | Not Active | – | – | –
CC(=O)O[C@@H]1C[C@@H](O)/C(C)=C/[C@H]2[C@@H](OC(=O)c3ccccc3)[C@@H](C)[C@H](O)[C@]2(OC(C)=O)[C@H](O)[C@](C)(O)/C=C/C1(C)C | – | Not Active | – | – | –
CC(=O)O[C@@H]1[C@@H](O)C(=O)/C(C)=C/C2=C[C@@H](C)[C@H](OC(C)=O)[C@]2(OC(C)=O)[C@H](OC(C)=O)/C(C)=C/CC1(C)C | – | Not Active | – | – | –
CC(=O)O[C@@H]1CC(=O)/C(C)=C/[C@H]2C=C(C)C(=O)[C@]2(OC(C)=O)[C@H](O)[C@](C)(O)/C=C/C1(C)C | – | Not Active | – | – | –
CC(=O)O[C@@H]1[C@@H](O)C(=O)/C(C)=C/C2=C[C@@H](C)[C@H](O)[C@]2(OC(C)=O)[C@H](O)/C(C)=C/CC1(C)C | – | Not Active | – | – | –
